Screening results deposited in PubChem BioAssay by The Scripps Research Institute Molecular Screening Center.
OX1R antag-1: antagonists of human orexin 1 receptor; hit rate 0.43% among 330,000; CHO/OX1R cells, Fluo-8 calcium fluorescence, orexin A; O43613; AID 434989; inhibition, % at 5 µM;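 active = inhibition above its plate's threshold, mean inhibition of all tested compounds on the plate plus 3 SD, cut at about 37% in these data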;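 also: 0% = orexin A challenge wells and 100% = SB-334867-A antagonist wells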
TAAR1 agonist: human TAAR1 agonism. Q96RJ0. CHO RD-HGA16 TAAR1, Fluo-8 calcium fluorescence; vehicle wells 0%, saturating PEA agonist 100%. activation, % at 3 µM. hit rate 0.99% among 360,000;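 active = activation above the mean activation of all test compounds in the run plus 3 SD, cut at about 38% in these data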
Target sequence (Q96RJ0 whole entry, looked up): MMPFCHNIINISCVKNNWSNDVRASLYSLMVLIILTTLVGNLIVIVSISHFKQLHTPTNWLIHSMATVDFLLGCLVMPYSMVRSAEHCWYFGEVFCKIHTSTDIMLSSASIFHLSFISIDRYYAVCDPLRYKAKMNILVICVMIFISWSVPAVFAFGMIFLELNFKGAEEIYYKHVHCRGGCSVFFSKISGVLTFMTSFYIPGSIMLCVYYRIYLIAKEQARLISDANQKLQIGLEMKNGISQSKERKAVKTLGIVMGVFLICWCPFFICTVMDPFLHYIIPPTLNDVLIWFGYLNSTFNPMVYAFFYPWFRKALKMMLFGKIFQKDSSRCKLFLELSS
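Assay system – CHO-derived RD-HGA16 cells with stable Gα16 and human TAAR1 · Compound dosing – one-point dosing at 3 µM (nominal) · Incubation – 17-24 h seeding, 75 min 37 °C dye, 30 min RT · Measured by – kinetic Fluo-8 calcium fluorescence · Control set – DMSO vehicle as 0%, PEA at EC100 as 100% · Repeats – single well for each compound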
TAAR1 antag: antagonists of human TAAR1; CHO RD-HGA16 TAAR1, Fluo-8 calcium fluorescence, antagonist; inhibition, % at 3 µM; hit rate 1.5% among 360,000;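 active = inhibition above a per-plate cutoff, the mean inhibition of test compounds on that plate plus 3 SD, cut at about 49% in these data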;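 also: 0% = DMSO plus EC80 beta-PEA response and 100% = DMSO alone without agonist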
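System: CHO RD-HGA16 cells bearing hTAAR1. Reagent: EC80 β-phenethylamine stimulus. Schedule: seeding 17-24 h prior, 75-min 37 °C, 30-min RT dye loading. Signal: Fluo-8 intracellular calcium dye fluorescence, real-time kinetic reads. Read-out: % inhibition from peak post-agonist over basal fluorescence ratio. Benchmarks: vehicle wells and EC80 agonist wells. Replicates: n of 1.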
GPR7 antag: blocks human GPR7 receptor signaling; hit rate 1.1% among 290,000; P48145; GPR7-expressing cells, fluorescence antagonist assay; AID 1861; inhibition, % at 4.4 µM; in the data active = inhibition above about 16%, passing the limit was not always enough;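 also: cells stimulated with the agonist NPW; 0% = agonist with vehicle and 100% = vehicle without agonist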
Target sequence (P48145 whole entry, looked up): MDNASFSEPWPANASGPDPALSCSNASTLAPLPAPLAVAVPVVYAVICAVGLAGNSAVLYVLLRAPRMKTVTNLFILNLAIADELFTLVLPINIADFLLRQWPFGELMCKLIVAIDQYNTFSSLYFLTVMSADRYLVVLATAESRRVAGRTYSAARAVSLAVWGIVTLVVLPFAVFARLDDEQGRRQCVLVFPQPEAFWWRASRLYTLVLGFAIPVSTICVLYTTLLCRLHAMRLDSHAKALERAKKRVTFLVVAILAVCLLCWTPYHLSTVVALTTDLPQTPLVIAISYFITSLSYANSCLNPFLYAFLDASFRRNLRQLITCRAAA
CHO parental Ca: counter-screen: ATP calcium response change in parental CHO cells; AID 463079; hit rate 0.63% among 330,000; parental CHO-K1, ATP-induced calcium, Fluo-8 fluorescence; inhibition, % at 5.6 µM;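 active = inhibition above that plate's mean sample inhibition plus 3 SD, cut at about 26% in these data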;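 also: 0% = ATP-challenged DMSO wells and 100% = DMSO wells without ATP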
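Material: parental CHO cells / Compound: single nominal dose of 5.6 µM per compound / Signal: Fluo-8 fluorescence / Replicates: singlicate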
OX1R antag-2: antagonists of human orexin 1 receptor (OX1R) | OX1R-expressing cells, FRET antagonist read-out | hit rate 1.8% among 330,000 | inhibition, % at 6.6 µM | O43613; in the data active = inhibition mostly above about 38%, no sharp cut-off; inactive = mostly below about 40%;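 also: 0% = agonist challenge alone and 100% = reference antagonist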
TAAR1 nonsel count: nonselective antagonist in TAAR1 antagonist counter-screen; shares compounds with TAAR1 antag; counterscreen cell line, calcium fluorescence, antagonist mode; inhibition, % at 3 µM; hit rate 77% among 2,400; AID 651780; in the data active = inhibition above about 22%;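 also: CHO-Ga16 host cells stimulated with ATP at an EC80 level; 0% = agonist EC80 plus vehicle and 100% = vehicle without agonist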
TAAR1 ant conf: confirmation of human TAAR1 antagonists | shares compounds with TAAR1 antag | TAAR1-expressing cells, fluorescence antagonist read-out | inhibition, % at 3 µM | hit rate 40% among 2,400 | AID 651785; in the data active = inhibition above about 49%;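 also: CHO-Ga16 host cells challenged with agonist PEA near its EC80; 0% = agonist at EC80 plus vehicle and 100% = vehicle with no agonist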
Ga16 ag counter: nonselective Ga16 agonist in TAAR1 antagonist counter-screen; shares compounds with TAAR1 antag; Ga16-expressing cells, calcium fluorescence, agonist counterscreen; activation, % at 3 µM; hit rate 18% among 2,400; in the data active = activation above about 12%;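 also: 0% = vehicle wells and 100% = saturating stimulus response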
TAAR1 ag counter: activates human TAAR1 in antagonist counter-screen. hit rate 2% among 2,400. shares compounds with TAAR1 antag. hTAAR1 cell line, fluorescence activation, agonist mode. activation, % at 3 µM; in the data active = activation above about 37%;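 also: CHO cells stably expressing TAAR1 with calcium dye readout; 0% = DMSO vehicle and 100% = full agonist response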
Active calls of the source: *; · = no result shown. Sampled rows, rich in hits. Any-hit rate of the full collection: about 4.6%.

SMILES	OX1R antag-1	TAAR1 agonist	TAAR1 antag	GPR7 antag	CHO parental Ca	OX1R antag-2	TAAR1 nonsel count	TAAR1 ant conf	Ga16 ag counter	TAAR1 ag counter
CCCn1c(=O)c(C(=O)Nc2ncccc2O)c(O)c2ccccc21	·	-1	6	-4	·	·	·	·	·	·
CCOc1ccccc1N1CC(O)=C(c2nc3ccccc3s2)C1=N	20	23	66*	14	-9	11	26*	41	12*	10
CC(=O)Nc1c(C(=O)O)ccc(C)c1OCc1ccccc1	·	1	-1	·	·	·	·	·	·	·
COc1ccc(NC(=O)Nc2ccc3c(c2)N(C)C(=O)CS3)cc1OC	-6	2	17	-1	11	21	·	·	·	·
CC(C)(C)c1nnc(N/N=C/c2ccccc2)n(N)c1=O	-31	13	59*	-1	-15	3	30*	52*	9	5
COC(=O)C1=C(C)N(Cc2ccccc2)C(=NCc2ccc(OC)cc2)N[C@H]1c1ccccc1	0	29	20	·	-3	4	·	·	·	·
O=S1(=O)CC(N2CCCC2)CN1Cc1cn(Cc2ccc(F)cc2)nn1 (stereo not drawn)	·	5	-4	·	·	·	·	·	·	·
CCOC(=O)c1c(C)[nH]c(C)c1C(=O)CSc1nc2ccccc2c(=O)n1-c1ccccc1C	-35	14	57*	-8	-35	26	26*	47	7	14
Cc1cccc(NC(=O)Cn2nnc(-c3cccs3)n2)c1C	0	14	66*	3	-1	7	20	46	4	7
CC(OC(=O)c1cnccn1)C(=O)Nc1nc(-c2cccc([N+](=O)[O-])c2)cs1 (stereo not drawn)	-22	17	52*	·	-14	17	24*	27	7	4
COc1cc2c(cc1OC)/C(=C/C(=O)c1cccc([N+](=O)[O-])c1)NCC2	-39	5	50*	-22	-26	28	26*	29	5	0
CC(C)(C)c1ccc(CC(=O)N2CCC2(C)C(=O)NS(=O)(=O)c2ccccc2)cc1 (stereo not drawn)	·	1	-22	·	·	·	·	·	·	·
COc1ccccc1N1CCN(Cc2ccc(-c3ccccc3[N+](=O)[O-])o2)CC1	-29	12	88*	-7	-35	21	28*	55*	8	4
COc1cc(-c2cc(NC=O)c3ncc(-c4ccc(C(C)=O)cc4)n3c2)cc(OC)c1OC	·	7	53*	·	·	·	23*	37	10	11
COc1cccc(N=c2oc3cc(O)ccc3cc2C(=O)NCC2CCCO2)c1 (stereo not drawn)	-3	13	58*	10	-6	10	35*	55*	11	18
CSc1ccc(CN(C)C(=O)C(Cc2ccccc2)NC(=O)c2ccccc2)cc1 (stereo not drawn)	-1	9	82*	11	-23	70*	34*	57*	10	10
COc1ccc(F)cc1-c1cc(C(=O)NC2CCCCC2)[nH]n1	·	3	-11	·	·	·	·	·	·	·
O=C1NC(=O)C(Cc2ccc(Cl)cc2)(c2ccccc2)N1 (stereo not drawn)	·	11	3	·	·	·	·	·	·	·
COc1ccc(CNn2c(-c3cccc(C)c3)nc3ccccc3c2=O)cc1OC	-28	17	59*	-22	-9	21	24*	47	6	4
CCNC(=O)OC[C@H]1O[C@H](C#Cc2ccc(C(C)(C)C)cc2)C=C[C@H]1O	·	1	-2	·	·	·	·	·	·	·
O=C(COC(=O)CCc1c[nH]c2ccccc12)NCCc1ccccc1	0	12	21	·	-6	10	·	·	·	·
COc1ccccc1-c1cc(C(=O)N2CCN(S(=O)(=O)c3ccc(C)cc3)CC2)[nH]n1	-16	11	74*	-12	-9	8	31*	44	9	7
Cc1cc(NC(=O)c2cccnc2)ccc1NC(=O)c1cc2ccccc2o1	-12	32	57*	9	-11	9	22*	44	10	37
C[C@@H]1CN([C@H](C)CO)C(=O)CCCn2cc(nn2)CO[C@H]1CN(C)S(=O)(=O)c1ccccc1C#N	·	0	13	·	·	·	·	·	·	·
CCC1CN(C(=O)N2CCC(C(=O)Nc3ccccc3OC)CC2)c2ccccc2O1 (stereo not drawn)	-32	14	61*	-4	-21	3	22*	42	10	13
SMILES	OX1R antag-1	TAAR1 agonist	TAAR1 antag	GPR7 antag	CHO parental Ca	OX1R antag-2	TAAR1 nonsel count	TAAR1 ant conf	Ga16 ag counter	TAAR1 ag counter
COc1ccc(/C=N/NC(=O)c2cc3c(ccc4ccccc43)o2)c(OC)c1	·	1	63*	5	·	·	22*	44	4	2
Cc1ccccc1S(=O)(=O)NC(=O)C1(C)CCN1C(=O)Cc1cccs1 (stereo not drawn)	·	3	-18	·	·	·	·	·	·	·
COc1cc(-c2cc(C(=O)Nc3ccc(C)c(S(=O)(=O)N4CCOCC4)c3)c3ccccc3n2)cc(OC)c1OC	-12	14	74*	·	-5	9	40*	55*	10	7
CCOC(=O)c1c(-c2ccc(OC)cc2)nc2nonc2c1N	-1	2	-2	6	-7	27	·	·	·	·
COc1cccc(-c2nn(-c3ccc(C)cc3)cc2C(=O)N(C)CC(=O)Nc2cccc(F)c2)c1	3	4	61*	·	-18	11	29*	33	4	6
CN(C)c1ccc(-c2nn3c(-c4cccnc4)nnc3s2)cc1	4	·	·	·	-15	20	·	·	·	·
Cc1ccc(C)c(N2CCN(C(=O)c3ccc(CSc4nc5ccncc5[nH]4)cc3)CC2)c1	53*	7	50*	6	44*	16	36*	36	12*	22
CSc1ncccc1C(=O)OCC(=O)N1CCCC1	11	-3	101*	·	-6	2	-4	-12	8	3
Cc1ccc(NC(=O)COC(=O)CCc2ccccc2)cc1S(=O)(=O)N1CCOCC1	-17	2	-5	·	-15	2	·	·	·	·
C[C@@H](NC(=O)c1nc[nH]c1C(=O)NCC(=O)OCc1ccccc1)c1ccccc1	-43	15	68*	-8	-18	20	32*	55*	8	10
